Data on eight compounds can be found in article PMC9585582 (ACS Bio & Med Chem Au, 2022).

Structures are written as SMILES. Where two headings read alike, the source gives them in different places.

Data set [1] concerns microtubules (taxane binding site) in living HeLa cells. Briefly: Competition binding assay with PB-GABA-Taxol in living HeLa cells. To be noted: read-out: cellular Ki; PB-GABA-Taxol 1.5 μM, verapamil 100 μM, 37 °C, 4% FBS, 3 h, 60K cells/well.
For data set [2], the target named is cross-linked microtubules. To be noted: cited from earlier work; for Kd: read-out: biochemical Kd; for Ki: read-out: biochemical Ki.
A short description of data set [3]: Cytotoxicity toward HeLa cells after 48 h by flow cytometry. The format is cell-based. To be noted: human. A general note: A flow cytometer gives signals particle by particle.
Data set [4] deals with microtubule network of HeLa cells. Briefly: Confocal microscopy of HeLa cells expressing mScarlet-α-Tubulin. Type of data set: cell-based. Conditions: 1 h at 37 °C. An outline of the steps: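 HeLa cells transiently transfected to express mScarlet-α-tubulin. Live cells were treated with microtubule modulators for 1 h at 37 °C, and microtubule-network phenotypes were imaged by confocal microscopy.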

The test system of data set [5] is taxane binding site in living cells. To be noted: read-out: Ki by confocal microscopy; cited from earlier work.
Data set [6] relates to microtubules in living HeLa cells. Put plainly: Allosteric modulator assay with PB-GABA-Taxol in living HeLa cells. To be noted: allosteric modulator model; PB-GABA-Taxol 1.5 μM, verapamil 100 μM, 3 h, 37 °C. Type of data set: binding.
The next data set deals with albumin. Conditions: read-out: Kd for albumin; cited from earlier work.
The target in data set [7] is purified GDP-bound microtubules. Conditions: cited from earlier work.

On to `CC(=O)O[C@H]1C(=O)[C@@]2(C)[C@H]([C@H](OC(=O)c3ccccc3)[C@]3(O)C[C@H](O)C(C)=C1C3(C)C)[C@]1(OC(C)=O)CO[C@@H]1C[C@@H]2O` [baccatin III], for which, in data set [1], the Ki stood at 17000 ± 3000 nM. Besides, in data set [2] (ref 21), the Kd was 6700 ± 2000 nM.
`CO[C@H]1C(=O)[C@]2(C)[C@@H](OC)C[C@H]3OC[C@@]3(OC(C)=O)[C@H]2[C@H](OC(=O)c2ccccc2)[C@]2(O)C[C@H](OC(=O)[C@H](O)[C@@H](NC(=O)OC(C)(C)C)c3ccccc3)C(C)=C1C2(C)C` [cabazitaxel]: the Ki in data set [1] was 6 nM; in data set [2] (ref 17), 7.4 ± 0.9 nM.
As to `COc1cc2c(c(OC)c1OC)-c1ccc(OC)c(=O)cc1[C@@H](NC(C)=O)CC2` [colchicine], the IC50 at 48 h in data set [3] came to 20 ± 8 nM. In data set [4], the fluorescent microtubule phenotype entry is given as “disrupted the microtubule network”.
For `CC(=O)O[C@@]12CO[C@@H]1C[C@H](O)[C@@]1(C)C(=O)[C@H](O)C3=C(C)[C@@H](OC(=O)[C@H](O)[C@@H](NC(=O)OC(C)(C)C)c4ccccc4)C[C@@](O)([C@@H](OC(=O)c4ccccc4)[C@H]21)C3(C)C` [docetaxel], the Ki in data set [1] is 16 nM; in data set [2] (cross-linked microtubules) it was 17 ± 6 nM. In addition, the results for the Kd in data set [2] (ref 17) and in data set [2] (ref 65) were 6.8 ± 0.2 nM and 25 ± 0.4 nM, respectively.
Consider `C/C(=C\c1csc(C)n1)[C@@H]1C[C@@H]2O[C@]2(C)CCC[C@H](C)[C@H](O)[C@@H](C)C(=O)C(C)(C)[C@@H](O)CC(=O)N1` [ixabepilone], for which the Ki is 10 nM in data set [1] and 7.6 ± 1.6 nM in data set [5].
Regarding `COc1cc2cc(c1Cl)N(C)C(=O)C[C@H](OC(=O)[C@H](C)N(C)C(C)=O)[C@]1(C)O[C@H]1[C@H](C)[C@@H]1C[C@@](O)(NC(=O)O1)[C@H](OC)/C=C/C=C(\C)C2` [maytansine], the “cooperativity factor α” value in data set [6] is 0.21.
As to `CC(=O)O[C@H]1C(=O)[C@@]2(C)[C@H]([C@H](OC(=O)c3ccccc3)[C@]3(O)C[C@H](OC(=O)[C@H](O)[C@@H](NC(=O)c4ccccc4)c4ccccc4)C(C)=C1C3(C)C)[C@]1(OC(C)=O)CO[C@@H]1C[C@@H]2O` [paclitaxel], the Ki in data set [1] is 22 nM; in data set [2] (cross-linked microtubules), 27 ± 11 nM; in data set [2] (ref 21), 31 nM; in data set [2] (ref 67), 19 nM. In addition, the fluorescent microtubule phenotype entry in data set [4] is reported as “enhanced the formation of long microtubule fibers”. Also, the Kd in data set [2] (ref 65) is 70 ± 0.6 nM; in data set [2] (ref 66), 15 nM; in data set [2] (ref 68) it was 50 nM; on albumin it was 120 nM.
Take `CC[C@]1(O)C[C@@H]2CN(CCc3c([nH]c4ccccc34)[C@@](C(=O)OC)(c3cc4c(cc3OC)N(C)[C@H]3[C@@](O)(C(=O)OC)[C@H](OC(C)=O)[C@]5(CC)C=CCN6CC[C@]43[C@@H]65)C2)C1` [vinblastine]: the “cooperativity factor α” value in data set [6] was found to be 0.18. In data set [7], the dissociation constant (Kd) was 190 to 1000 nM.

As usually defined, the Ki is the equilibrium dissociation constant of an inhibitor or competing ligand from its target. Broadly, the Kd is the constant that tells how readily two partners part at equilibrium. In general, IC50 refers to the concentration at which inhibition is half-maximal. A higher IC50 goes with weaker potency in that assay.
